Data as given in the array DNA melting data of Ke et al. (doi:10.1101/2024.01.08.574731).

Columns and labels:
[1] = folding enthalpy; higher = less favourable; fluorescence melt of hairpins on a sequencing array, two-state fit; conditions: sodium 0.088 M
How it was run: (§1)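 Cy3 fluorescence of library hairpins on a sequenced MiSeq flow cell, with annealed Cy3 and quencher oligos, was imaged in 50 mM Na-HEPES pH 8.0, 25 mM NaCl in 2.5 °C steps up to 60 °C. Signals were normalised to pre-quench Cy3 and to control variants. Melting temperature and folding enthalpy came from bootstrapped two-state fits, inverse-variance combined over four replicates. Fitted temperatures were raised by 9.35 °C to match UV melts.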

[2] = melting temperature; fluorescence melt of hairpins on a sequencing array, two-state fit, raised by 9.35 °C to match UV melts; conditions: sodium 0.088 M
How it was run: as §1

| Sequence | folding enthalpy [1] | Tm [2] |
| --- | --- | --- |
| GCGATCGAAAGATGACGC ((((((....)))..))) | -28.3 kcal/mol | 44.1 °C |
| GCGATCGAAAGATGCCGC ((((((....)))..))) | -17 kcal/mol | 39.6 °C |
| GCGATCGAAAGATGGCGC ((((((....)))..))) | -34.8 kcal/mol | 53.2 °C |
| GCGATCGGAAACGATCAC (.(((((....))))).) | -14.7 kcal/mol | 46.5 °C |
| GCGATCGGAAACGGTCGC ((((.((....)).)))) | -39.1 kcal/mol | 66.8 °C |
| GCGATCTCGAAAGAGCGC (((..(((....)))))) | -33.1 kcal/mol | 56.3 °C |
| GCGATCTTCGC ((((...)))) | -19.4 kcal/mol | 51.9 °C |
| GCGATGACGAAAGTCCGC (((..(((....)))))) | -20 kcal/mol | 52 °C |
| GCGATGACTCGC ((((....)))) | -21.7 kcal/mol | 47.2 °C |
| GCGATGCATCGC ((((....)))) | -32.1 kcal/mol | 59.6 °C |
| GCGATGCGAAAGCAAAGC ((..(((....)))..)) | -32.9 kcal/mol | 61 °C |
| GCGATGCGAAAGCACGC (((.(((....)))))) | -23.4 kcal/mol | 68.4 °C |
| GCGATGCGAAAGCACGGC ((..(((....)))..)) | -16.5 kcal/mol | 51.2 °C |
| GCGATGCGAAAGCATGGC ((.((((....)))).)) | -21.2 kcal/mol | 64.6 °C |
| GCGATGCGAAAGCCACGC (((..((....))..))) | -21.1 kcal/mol | 52.1 °C |
| GCGATGCGAAAGCCTCGC ((((.((....)).)))) | -40.3 kcal/mol | 64.6 °C |
| GCGATGCGAAAGCCTGGC ((.(.((....)).).)) | -11.5 kcal/mol | 29.1 °C |
| GCGATGCGAAAGCTGCGC (((..((....))..))) | -22.7 kcal/mol | 64.2 °C |
| GCGATGCGAAAGCTTAGC ((.(.((....)).).)) | -23.6 kcal/mol | 56.9 °C |
| GCGATGCGAAAGCTTTGC ((.(.((....)).).)) | -21.2 kcal/mol | 46.3 °C |
| GCGATGGCTCGC ((((....)))) | -19.2 kcal/mol | 47.8 °C |
| GCGATTCGAAAGAAACGC (((.(((....))).))) | -47.3 kcal/mol | 55.7 °C |
| GCGATTCGAAAGAAGCGC (((.(((....))).))) | -39.7 kcal/mol | 68.7 °C |

| Sequence | folding enthalpy [1] | Tm [2] |
| --- | --- | --- |
| GCGATTCTTCGC ((((....)))) | -26.1 kcal/mol | 53.5 °C |
| GCGATTTCTCGC ((((....)))) | -24.4 kcal/mol | 49.5 °C |
| GCGATTTTCGC ((((...)))) | -22 kcal/mol | 52.3 °C |
| GCGCAACCGAAAGGTCGC (((..(((....)))))) | -23.9 kcal/mol | 55 °C |
| GCGCAAGGAAACTCGCGC ((((.((....)).)))) | -36.1 kcal/mol | 54.6 °C |
| GCGCAAGGAAACTTGCAC (.(((((....))))).) | -13.4 kcal/mol | 46.3 °C |
| GCGCAATCGAAAGATCGC (((..(((....)))))) | -24.1 kcal/mol | 45.5 °C |
| GCGCACCGAAAGGTCGC (((.(((....)))))) | -25.7 kcal/mol | 67 °C |
| GCGCACGAAAGTGATCGC ((((((....)))..))) | -24.8 kcal/mol | 49.6 °C |
| GCGCACGAAAGTGCCCGC ((((((....)))..))) | -12 kcal/mol | 47 °C |
| GCGCACGGAAACGCGCGC ((((.((....)).)))) | -40.6 kcal/mol | 69 °C |
| GCGCAGCGAAAGCACCGC (((..((....))..))) | -8.24 kcal/mol | 45.2 °C |
| GCGCAGCGAAAGCCCCGC (((..((....))..))) | -5.72 kcal/mol | 36.4 °C |
| GCGCAGCGAAAGCCGGGC ((.(.((....)).).)) | -8.2 kcal/mol | 41.2 °C |
| GCGCAGCGAAAGCTCCGC (((.(((....))).))) | -34.1 kcal/mol | 44.7 °C |
| GCGCAGCGAAAGCTTTGC ((..(((....)))..)) | -6.59 kcal/mol | 38.8 °C |
| GCGCATCGAAAGATCGC (((.(((....)))))) | -37 kcal/mol | 55.8 °C |
| GCGCATGGAAACATACGC (((.(((....))).))) | -40.6 kcal/mol | 49.5 °C |
| GCGCATGGAAACATGTGC ((.((((....)))).)) | -36.5 kcal/mol | 57.1 °C |
| GCGCCACGAAAGTGACGC (((.(((....))).))) | -38.4 kcal/mol | 66 °C |
| GCGCCAGGAAACTGACGC (((.(((....))).))) | -43.1 kcal/mol | 56 °C |
| GCGCCAGGAAACTGGCAC (.(((((....))))).) | -12.2 kcal/mol | 47.5 °C |
| GCGCCATCGAAAGATCGC (((..(((....)))))) | -24.3 kcal/mol | 42.5 °C |

| Sequence | folding enthalpy [1] | Tm [2] |
| --- | --- | --- |
| GCGCCCACGAAAGTGCGC (((..(((....)))))) | -35.2 kcal/mol | 56 °C |
| GCGCCCGAAAGGGACCGC ((((((....)))..))) | -22.7 kcal/mol | 50.3 °C |
| GCGCCCGAAAGGGCTCGC ((((((....)))..))) | -13 kcal/mol | 52.4 °C |
| GCGCCCGAAAGGGGTCGC ((((((....)))..))) | -19.5 kcal/mol | 58.3 °C |
| GCGCCCGGAAACGAGCGC ((((.((....)).)))) | -38.9 kcal/mol | 60 °C |
| GCGCCCGGAAACGGGCAC (.(((((....))))).) | -9.09 kcal/mol | 55.4 °C |
| GCGCCGACGAAAGTCCGC (((..(((....)))))) | -19.8 kcal/mol | 50 °C |
| GCGCCGCGAAAGCCTCGC (((..((....))..))) | -19.3 kcal/mol | 44.4 °C |
| GCGCCGCGAAAGCGTTGC ((..(((....)))..)) | -15.3 kcal/mol | 47.6 °C |
| GCGCCGCGAAAGCTGTGC ((.(.((....)).).)) | -20.4 kcal/mol | 53.9 °C |
| GCGCCGGGAAACCGGTGC ((.((((....)))).)) | -31.5 kcal/mol | 69 °C |
| GCGCCTGGAAACAGGCAC (.(((((....))))).) | -11.9 kcal/mol | 47.9 °C |
| GCGCGACGAAAGTCCCGC (((.(((....))).))) | -42.8 kcal/mol | 57.5 °C |
| GCGCGACGAAAGTCCGC (((.(((....)))))) | -29 kcal/mol | 66.8 °C |
| GCGCGAGGAAACCCGCAC (.(((.(....).))).) | -16.8 kcal/mol | 38.1 °C |
| GCGCGATCGAAAGATCGC (((..(((....)))))) | -6.32 kcal/mol | 60.6 °C |
| GCGCGCGAAAGCGATCGC ((((((....)))..))) | -18.5 kcal/mol | 52.8 °C |
| GCGCGCGAAAGCGTCCGC ((((((....)))..))) | -14.9 kcal/mol | 53 °C |
| GCGCGCTCGAAAGAGCGC (((..(((....)))))) | -6.02 kcal/mol | 66.8 °C |
| GCGCGGCGAAAGCCCAGC ((..(((....)))..)) | -16 kcal/mol | 57.5 °C |
| GCGCGGCGAAAGCTGTGC ((.(.((....)).).)) | -32.2 kcal/mol | 65.2 °C |
| GCGCGTCGAAAGACCCGC (((.(((....))).))) | -37.3 kcal/mol | 55.8 °C |
| GCGCGTGGAAACACACGC (((.(((....))).))) | -34.1 kcal/mol | 57.4 °C |

| Sequence | folding enthalpy [1] | Tm [2] |
| --- | --- | --- |
| GCGCGTGGAAACACGTGC ((.((((....)))).)) | -52.1 kcal/mol | 64.1 °C |
| GCGCTAGGAAACTAACGC (((.(((....))).))) | -29.9 kcal/mol | 45.5 °C |
| GCGCTATCGAAAGATCGC (((..(((....)))))) | -25.6 kcal/mol | 44.2 °C |
| GCGCTCGAAAGAGACGC ((((((....))).))) | -28.6 kcal/mol | 58 °C |
| GCGCTCGAAAGAGATCGC ((((((....)))..))) | -24.7 kcal/mol | 45.8 °C |
| GCGCTCGAAAGAGGACGC ((((((....)))..))) | -23.7 kcal/mol | 50 °C |
| GCGCTCGAAAGAGTCCGC ((((((....)))..))) | -24.3 kcal/mol | 42.8 °C |
| GCGCTGCGAAAGCAATGC ((..(((....)))..)) | -18 kcal/mol | 47.8 °C |
| GCGCTGCGAAAGCATAGC ((..(((....)))..)) | -22.7 kcal/mol | 52.7 °C |
| GCGCTGCGAAAGCATGGC ((..(((....)))..)) | -19.4 kcal/mol | 43.6 °C |
| GCGCTGCGAAAGCATTGC ((..(((....)))..)) | -17.2 kcal/mol | 41.1 °C |
| GCGCTGCGAAAGCCTCGC (((..((....))..))) | -22 kcal/mol | 47.6 °C |
| GCGCTGCGAAAGCGGAGC ((.(.((....)).).)) | -21.4 kcal/mol | 63.3 °C |
| GCGCTGCGAAAGCTGAGC ((.(.((....)).).)) | -21.2 kcal/mol | 57.6 °C |
| GCGCTGCGAAAGCTTCGC (((..((....))..))) | -20.6 kcal/mol | 54.9 °C |
| GCGCTGTCGAAAGACCGC (((..(((....)))))) | -22.8 kcal/mol | 52.3 °C |
| GCGCTTCGAAAGAACGC (((.(((....)))))) | -32.9 kcal/mol | 53.1 °C |
| GCGGAAAACCGC ((((....)))) | -16.3 kcal/mol | 49.8 °C |
| GCGGAAGAAATTCCGC ((((((....)))))) | -34.9 kcal/mol | 61.8 °C |
| GCGGAAGCCCGC ((((....)))) | -14 kcal/mol | 57.3 °C |
| GCGGAAGGAAACTTTCGC (((.(((....))).))) | -36.1 kcal/mol | 53 °C |
| GCGGAATGCCGC ((((....)))) | -24.3 kcal/mol | 53 °C |
| GCGGACATCCGC ((((....)))) | -22.5 kcal/mol | 56.5 °C |
